Results: ChEMBL document CHEMBL2429791, “Preparation of asymmetric urea derivatives that target prostate-specific membrane antigen for SPECT imaging” (J Med Chem, 2013)

How the values were obtained:
Format in all cases: ADME, organism-based
LNCaP [1] = experiment: Biodistribution in LNCAP cells in C.B.-17/Icr +/+ Jcl mouse xenografted with human LNCAP and PC3 cells at 25.9 MBq, iv after 3 hrs; conditions: in vivo
In short: (§1)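 ¹²⁵I-labelled tracer given iv by tail vein to mice (22–24 g) bearing LNCaP (left shoulder) and PC-3 (right shoulder) xenografts of about 5–10 mm, grown from 1–5 × 10⁶ cells in 1:1 Matrigel. n=4 per time point; decapitated at 2 min, 30 min, 1, 3, 6 h. Tissues weighed and counted; uptake as %ID/g, mean ± SD.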

Liver [2] = experiment: Biodistribution in liver of C.B.-17/Icr […] Jcl mouse xenografted with human LNCAP and PC3 cells at 25.9 MBq, iv after 30 mins; conditions: in vivo, 0.5 h; in short: as §1
LNCaP [3] = experiment: Biodistribution in LNCAP cells in C.B.-17/Icr +/+ Jcl mouse xenografted with human LNCAP and PC3 cells at 25.9 MBq, iv after 6 hrs; conditions: in vivo; in short: as §1
[4] = Ratio of drug level in human LNCAP cells xenografted in C.B.-17/Icr +/+ Jcl mouse to blood of C.B.-17/Icr +/+ Jcl mouse xenografted with human LNCAP and PC3 cells at 25.9 MBq, iv after 3 hrs; conditions: LNCAP tumour xenograft relative to blood
In short: (§2)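 Tumor-to-blood and tumor-to-muscle ratios were calculated from %ID/g values in ¹²⁵I-tracer biodistribution in LNCaP/PC-3 xenografted mice. Tail-vein dosing, n=4 per time point, sacrifice at 2 min, 30 min, 1, 3 or 6 h.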

PC-3 = experiment: Biodistribution in PC3 cells in C.B.-17/Icr +/+ Jcl mouse xenografted with human LNCAP and PC3 cells at 25.9 MBq, iv after 30 mins; conditions: in vivo, 0.5 h; in short: as §1
Nucleic Acid [5] = experiment: Ratio of drug level in human LNCAP cells xenografted in C.B.-17/Icr +/+ Jcl mouse to muscle of C.B.-17/Icr +/+ Jcl mouse xenografted with human LNCAP and PC3 cells at 25.9 MBq, iv after 6 hrs; conditions: in vivo; in short: as §2
Nucleic Acid [6] = experiment: Ratio of drug level in human LNCAP cells xenografted in C.B.-17/Icr +/+ Jcl mouse to muscle of C.B.-17/Icr +/+ Jcl mouse xenografted with human LNCAP and PC3 cells at 25.9 MBq, iv after 1 hr; conditions: in vivo; in short: as §2
Heart = experiment: Biodistribution in heart of C.B.-17/Icr +/+ Jcl mouse xenografted with human LNCAP and PC3 cells at 25.9 MBq, iv after 2 mins; conditions: in vivo; in short: as §1
LNCaP [7] = experiment: Biodistribution in LNCAP cells in C.B.-17/Icr +/+ Jcl mouse xenografted with human LNCAP and PC3 cells at 25.9 MBq, iv after 2 mins; conditions: in vivo; in short: as §1
Liver [8] = experiment: Drug excretion in C.B.-17/Icr […] Jcl mouse liver xenografted with human LNCAP and PC3 cells at 25.9 MBq, iv; conditions: in vivo
LNCaP [9] = experiment: Biodistribution in LNCAP cells in C.B.-17/Icr +/+ Jcl mouse xenografted with human LNCAP and PC3 cells at 25.9 MBq, iv after 30 mins in presence of 2-PMPA; conditions: in vivo, 0.5 h
In short: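 Blocking study: ¹²⁵I-labelled tracer coinjected iv by tail vein with 2-PMPA (50 mg/kg) in LNCaP/PC-3 xenograft-bearing mice (22–24 g). Mice decapitated 30 min after injection; tissues weighed and counted; uptake as %ID/g.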

Intestine [10] = experiment: Biodistribution in intestine of C.B.-17/Icr […] Jcl mouse xenografted with human LNCAP and PC3 cells at 25.9 MBq, iv after 6 hrs; conditions: in vivo; in short: as §1
Nucleic Acid [11] = experiment: Ratio of drug level in human LNCAP cells to human PC3 cells xenografted in C.B.-17/Icr […] Jcl mouse at 25.9 MBq, iv after 30 mins; conditions: in vivo, 0.5 h
Kidney = experiment: Biodistribution in kidney of C.B.-17/Icr […] Jcl mouse xenografted with human LNCAP and PC3 cells at 25.9 MBq, iv after 1 hr; conditions: in vivo; in short: as §1
Nucleic Acid [12] = experiment: Ratio of drug level in human LNCAP cells to human PC3 cells xenografted in C.B.-17/Icr […] Jcl mouse at 25.9 MBq, iv after 2 mins; conditions: in vivo
Nucleic Acid [13] = experiment: Ratio of drug level in human PC3 cells xenografted in C.B.-17/Icr +/+ Jcl mouse to muscle of C.B.-17/Icr +/+ Jcl mouse xenografted with human LNCAP and PC3 cells at 25.9 MBq, iv after 30 mins; conditions: in vivo, 0.5 h
In short: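 Mice (22–24 g) carried PC-3 (right shoulder) and LNCaP (left shoulder) tumors, raised by injecting 1–5 × 10⁶ cells in 1:1 PBS/Matrigel and used at about 5–10 mm diameter. [¹²⁵I]-tracer was given via the tail vein, n=4 per time point, and mice were decapitated at 2 min, 30 min, 1, 3 or 6 h. Tissues were weighed and γ-counted as %ID/g. Tumor/blood and tumor/muscle ratios were taken from %ID/g, mean ± SD.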

LNCaP [14] = experiment: Biodistribution in LNCAP cells in C.B.-17/Icr +/+ Jcl mouse xenografted with human LNCAP and PC3 cells at 25.9 MBq, iv after 30 mins; conditions: in vivo, 0.5 h; in short: as §1
[15] = Ratio of drug level in human LNCAP cells xenografted in C.B.-17/Icr +/+ Jcl mouse to blood of C.B.-17/Icr +/+ Jcl mouse xenografted with human LNCAP and PC3 cells at 25.9 MBq, iv after 2 mins; conditions: LNCAP tumour xenograft relative to blood; in short: as §2
Intestine [16] = experiment: Biodistribution in intestine of C.B.-17/Icr +/+ Jcl mouse xenografted with human LNCAP and PC3 cells at 25.9 MBq, iv after 30 mins; conditions: in vivo, 0.5 h; in short: as §1
Thyroid gland [17] = experiment: Biodistribution in thyroid of C.B.-17/Icr +/+ Jcl mouse xenografted with human LNCAP and PC3 cells at 25.9 MBq, iv after 2 mins; conditions: in vivo
In short: (§3)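 Radioiodinated (¹²⁵I) tracer given by tail-vein injection to mice bearing LNCaP (left shoulder) and PC-3 (right shoulder) xenografts, 22–24 g, grown to about 5–10 mm. Groups of n=4 were decapitated at 2 min, 30 min, 1 h, 3 h or 6 h. Tissues were weighed and counted, and uptake was expressed as %ID/g (mean ± SD).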

Blood = experiment: Biodistribution in blood of C.B.-17/Icr scid/scid Jcl mouse xenografted with human LNCAP and PC3 cells at 25.9 MBq, iv after 2 mins; conditions: in vivo
Liver [18] = experiment: Biodistribution in liver of C.B.-17/Icr […] Jcl mouse xenografted with human LNCAP and PC3 cells at 25.9 MBq, iv after 1 hr; conditions: in vivo; in short: as §1
Thyroid gland [19] = experiment: Biodistribution in thyroid of C.B.-17/Icr +/+ Jcl mouse xenografted with human LNCAP and PC3 cells at 25.9 MBq, iv after 1 hr; conditions: in vivo; in short: as §3
Nucleic Acid [20] = experiment: Ratio of drug level in human LNCAP cells xenografted in C.B.-17/Icr +/+ Jcl mouse to muscle of C.B.-17/Icr +/+ Jcl mouse xenografted with human LNCAP and PC3 cells at 25.9 MBq, iv after 30 mins; conditions: in vivo, 0.5 h; in short: as §2
Nucleic Acid [21] = experiment: Ratio of drug level in human LNCAP cells to human PC3 cells xenografted in C.B.-17/Icr […] Jcl mouse at 25.9 MBq, iv after 6 hrs; conditions: in vivo

Compound: O=C(O)CC[C@H](NC(=O)N[C@@H](CSC1CC(=O)N(CCCC[C@H](NC(=O)CNC(=O)c2cccc([125I])c2)C(=O)O)C1=O)C(=O)O)C(=O)O (stereo not given in full)
- Drug uptake (LNCaP [1]): 9.5 % ID/g
- Drug uptake (Liver [2]): 13.7 % ID/g
- Drug uptake (LNCaP [3]): 6.7 % ID/g
- Kp at 3 h [4]: 13.8
- Drug uptake (PC-3): 0.9 % ID/g
- Ratio (Nucleic Acid [5]): 76.7
- Ratio (Nucleic Acid [6]): 15.5
- Drug uptake (Heart): 5.4 % ID/g
- Drug uptake (LNCaP [7]): 4.2 % ID/g
- Drug excretion (Liver [8]): Active
- Drug uptake (LNCaP [9]): Not Active
- Drug uptake (Intestine [10]): 5.3 % ID/g
- Ratio (Nucleic Acid [11]): 10.1
- Drug uptake (Kidney): 92.8 % ID/g
- Ratio (Nucleic Acid [12]): 1.5
- Ratio (Nucleic Acid [13]): 1.6
- Drug uptake (LNCaP [14]): 9.5 % ID/g
- Kp at 2 min [15]: 0.6
- Drug uptake (Intestine [16]): 11.2 % ID/g
- Drug uptake (Thyroid gland [17]): 0.02 %ID
- Drug uptake (Blood): 8.9 % ID/g
- Drug uptake (Liver [18]): 13.9 % ID/g
- Drug uptake (Thyroid gland [19]): 0.01 %ID
- Ratio (Nucleic Acid [20]): 11.1
- Ratio (Nucleic Acid [21]): 36.8
